From ChEMBL document CHEMBL1671785, “Synthesis, physical-chemical characterisation and biological evaluation of novel 2-amido-3-hydroxypyridin-4(1H)-ones: Iron chelators with the potential for treating Alzheimer's disease” (Bioorg Med Chem, 2011)
Calls of active or inactive are those of the source. The calls are words filed in the database; no cut-off is given here.

Experiments:
[1] = molecular target: Tyrosine 3-monooxygenase (Rattus norvegicus) (UniProt P04177); test: Inhibition of tyrosine hydroxylase in rat striata at 10 uM after 20 mins
Chain of Tyrosine 3-monooxygenase (Rattus norvegicus) (P04177 whole entry): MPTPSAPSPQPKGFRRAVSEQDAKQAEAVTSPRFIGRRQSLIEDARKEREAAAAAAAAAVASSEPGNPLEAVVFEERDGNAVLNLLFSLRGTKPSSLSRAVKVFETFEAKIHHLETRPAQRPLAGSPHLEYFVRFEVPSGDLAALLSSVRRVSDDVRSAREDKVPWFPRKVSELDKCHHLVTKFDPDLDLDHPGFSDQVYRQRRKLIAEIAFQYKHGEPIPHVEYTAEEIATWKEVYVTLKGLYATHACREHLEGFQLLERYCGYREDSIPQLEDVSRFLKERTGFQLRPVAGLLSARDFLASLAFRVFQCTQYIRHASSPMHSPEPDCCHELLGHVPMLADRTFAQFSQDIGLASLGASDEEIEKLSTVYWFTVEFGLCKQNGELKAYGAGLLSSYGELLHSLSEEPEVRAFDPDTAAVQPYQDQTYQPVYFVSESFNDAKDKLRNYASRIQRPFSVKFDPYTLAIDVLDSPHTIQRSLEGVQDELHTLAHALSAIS
Outline: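 Rat striatal homogenate (1:9 in 0.32 M sucrose, about 3 mg tissue) in 0.5 M potassium phosphate, pH 6.0, with m-hydroxybenzylhydrazine, 1 mM 6,7-dimethyltetrahydropterine and chelator (1–100 µM). The reaction is started with L-tyrosine (0.4 mM final) for 20 min at 37 °C. L-DOPA is extracted on alumina and quantified by HPLC against α-methyldopa. Triplicate; non-enzymatic background measured using 3-iodotyrosine.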

[2] = Inhibition of soybean lipoxygenase after 15 mins; parameters: species or system Glycine max
Glycine max [3] = test: Inhibition of soybean lipoxygenase at 10 uM after 15 mins
Outline: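 Soybean lipoxygenase in 0.2 M borate buffer, pH 9, was pre-incubated 15 min with the compound (100 µM solution, 10 µM final in cuvette). The reaction was started with linoleic acid (1 mM). Linoleic hydroperoxide formation was followed at 234 nm for 10 min, and rates were computed using ε = 23600 M⁻¹ cm⁻¹.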

[4] = Iron chelating activity of the compound; type: functional
Outline: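 Affinity is given as pM, the negative log of free Fe(III), at total metal 10⁻⁶ M and total ligand 10⁻⁵ M, pH 7.4. Stability constants come from automated potentiometric/spectrophotometric titration in 0.1 M KCl at 25 °C with 5 min equilibration per 0.1 pH step. Data analysed by pHab.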

Glycine max [5] = test: Inhibition of soybean lipoxygenase at 100 uM after 15 mins
[6] = Association constant pKa of the compound; type: physicochemical
Outline: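 Ligand pKa by automated potentiometric titration with spectral scans in 0.1 M KCl at 25 ± 0.1 °C. pH was raised or lowered in 0.1-unit steps with KOH or HCl, and readings were taken once pH drifted by <0.001 over 3 s. A 1 min equilibration was used at each step before analysis of the titration data.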

[7] = Lipophilicity, log D of the compound at pH 7.4; type: physicochemical; conditions: buffer
Outline: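 After centrifugal separation, the loss of aqueous-phase absorbance gives the octanol/buffer concentration ratio.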

Cortical neurone = test: Neuroprotective activity against FeNTA-induced loss of synaptic integrity in rat cortical neurones assessed as damage to cell bodies at 30 uM by phase contrast microscopy; type: functional

SMILES | Activity [1] | EC50 [2] [µM] | inhibition (Glycine max [3]) [%] | Activity [4] | inhibition (Glycine max [5]) [%] | pKa [6] | logD [7] | Activity (Cortical neurone)
CNC(=O)[C@H](C)NC(=O)c1nccc(O)c1O.Cl | inactive | 66 | 2.7 | 19.1 | 61 | 6 | -1.1 | –
Cc1c(O)c(=O)ccn1C [DEFERIPRONE] | – | 64 | – | – | 58 | – | – | –
CNC(=O)[C@H](Cc1ccccc1)NC(=O)c1nccc(O)c1O.Cl | Active | 25 | 27.6 | 21.4 | 71 | 6.1 | -0.11 | –
CCc1c(O)c(=O)ccn1CC | – | 11 | 43 | – | 87.4 | – | – | –
CNC(=O)CNC(=O)c1nccc(O)c1O.Cl | – | 56 | 19.3 | 20.8 | 68 | 6.3 | -1.42 | –
Cl.O=C(CNC(=O)c1nccc(O)c1O)NCc1ccccc1 | – | 54 | 8.3 | 19.1 | 62 | 6.2 | 0.01 | –
CC(C)CNC(=O)[C@H](Cc1ccccc1)NC(=O)c1nccc(O)c1O.Cl | Active | 13 | 46.5 | 20.4 | 81 | 6 | 0.39 | –
CC(C)CNC(=O)[C@H](C)NC(=O)c1nccc(O)c1O.Cl | – | 37 | 15.3 | 19.2 | 71 | 6 | -0.08 | –
Cl.O=C(N[C@@H](Cc1ccccc1)C(=O)NCc1ccccc1)c1nccc(O)c1O | Active | 52 | 30.2 | 21.5 | 60 | 6 | 0.9 | –
CC(C)CNC(=O)CNC(=O)c1nccc(O)c1O.Cl | – | 44 | 9.3 | 20.6 | 70 | 6.2 | -0.33 | –
C[C@H](NC(=O)c1nccc(O)c1O)C(=O)NCc1ccccc1.Cl | inactive | 80 | 3.3 | 18.9 | 54 | 6 | 0.03 | Active
